Compound activity deposited in PubChem BioAssay by several laboratories.
Rows were chosen to be rich in hits. Some 0.85% of all compounds tested hit in one or more screens of this group.
zfTRPN1 agonist: activates the zebrafish TRPN1 channel; activation, % at 3 µM; actives 0.18% (n = 220,000); HEK293 zebrafish TRPN1-YFP, Fluo-8 calcium fluorescence; 100% = response to 87 µM carbachol;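 active = activation above its plate's cutoff, the mean activation of test wells on that plate plus 3 SD, cut at about 19% in these data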;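 note: 0% = DMSO alone and 100% = 87 µM carbachol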
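Control set: carbachol 87 µM as high control, DMSO as low control; system: HEK293 stable line with zebrafish TRPN1-YFP; read-out: % activation versus carbachol response; detection: intracellular calcium fluorescence with Fluo-8; doses: single test compound dose, 3 µM nominal, 0.3% DMSO; schedule: dye 1 h 37 °C plus 30 min RT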
TRPML3 ag: activates the human TRPML3 channel; Q8TDD5; activation, % at 3 µM; HEK293 TRPML3-YFP, Fluo-8 calcium fluorescence; 100% = the carbachol control signal; actives 0.29% (n = 220,000);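 active = activation above its plate's cutoff, the mean activation of the plate's test wells plus 3 SD, cut at about 12% in these data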;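 note: 0% = DMSO only wells and 100% = carbachol wells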
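Material: HEK293 cells stably carrying human TRPML3-YFP; compound dosing: single dose, 3 µM final nominal compound, 0.3% DMSO final; incubation: 1-h 37 °C dye load, 5-s basal, 120-s post-compound reads; technique: Fluo-8 intracellular calcium fluorescence, excitation 470-495 nm, emission 515-575 nm; read-out basis: percent activation from peak-to-basal fluorescence ratio, scaled between DMSO and carbachol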
OXTR ag: human OXTR agonism; P30559; CHO-OTR cells, Fluo-8 calcium fluorescence; normalized: DMSO 0%, oxytocin 100%; activation, % at 3 µM; actives 0.32% (n = 320,000); AID 2435;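 active = activation above the mean of all tested compounds plus 3 SD, cutoff set per screening run, cut at about 20% in these data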;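 note: peak over basal fluorescence ratio from a 100 s FLIPR kinetic read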
Target sequence (P30559 whole entry, looked up): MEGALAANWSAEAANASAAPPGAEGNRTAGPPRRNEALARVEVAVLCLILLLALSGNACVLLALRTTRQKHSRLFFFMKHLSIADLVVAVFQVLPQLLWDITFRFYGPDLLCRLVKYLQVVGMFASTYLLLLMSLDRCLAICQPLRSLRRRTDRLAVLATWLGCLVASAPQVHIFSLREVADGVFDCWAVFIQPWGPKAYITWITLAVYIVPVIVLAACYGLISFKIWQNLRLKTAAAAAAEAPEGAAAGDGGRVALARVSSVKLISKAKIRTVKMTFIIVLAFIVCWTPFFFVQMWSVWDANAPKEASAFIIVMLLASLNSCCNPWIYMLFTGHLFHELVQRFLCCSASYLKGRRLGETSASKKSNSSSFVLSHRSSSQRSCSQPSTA
CRFR2-BP ag: CRF-BP/CRF-R2 complex agonism; HEK293 CRF-R2/CRF-BP, calcium dye fluorescence (FLIPR); percent of saturating CRF peptide response; activation, % at 13.2 µM; actives 0.46% (n = 350,000); AID 588473;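 active = activation of at least 50%, plus an integration ratio under a set limit after plate pattern correction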;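 note: plate controls were neutral control wells without compound for no effect and CRF at EC100 for full effect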
OXTR potentiator: human OXTR potentiation; P30559; actives 0.061% (n = 320,000); activation, % at 3 µM; CHO-OTR cells, Fluo-8 calcium fluorescence, potentiator mode; 0% = oxytocin EC15, 100% = EC100; AID 2445;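 active = activation above that plate's cutoff, the mean activation of tested compounds plus 3 SD, cut at about 6.6% in these data, passing the limit was not always enough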;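 note: 100% uses oxytocin at 75 nM as the full agonist control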
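Measured by – Fluo-8 calcium dye fluorescence · Test system – human OTR in CHO cells · Dosing – one concentration, 3.0 µM compound · Controls – EC15 oxytocin alone as 0%, 75 nM oxytocin as 100% · Evaluation – normalized max/min fluorescence ratio, % activation · Timing – 6 min pre-incubation, 100 s read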
V1R ag counter: counter-screen for oxytocin receptor agonists: human V1a receptor agonists | P37288 | CHO-V1R cells, Fluo-8 calcium fluorescence, agonist mode; 0% DMSO, 100% 3 nM vasopressin | activation, % at 3 µM | actives 0.25% (n = 320,000);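 active = activation above the mean activation of all tested compounds plus 3 SD, per screening run, cut at about 20% in these data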;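 note: signal is peak over basal fluorescence ratio across a 100 second FLIPR read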
Target sequence (P37288 whole entry, looked up): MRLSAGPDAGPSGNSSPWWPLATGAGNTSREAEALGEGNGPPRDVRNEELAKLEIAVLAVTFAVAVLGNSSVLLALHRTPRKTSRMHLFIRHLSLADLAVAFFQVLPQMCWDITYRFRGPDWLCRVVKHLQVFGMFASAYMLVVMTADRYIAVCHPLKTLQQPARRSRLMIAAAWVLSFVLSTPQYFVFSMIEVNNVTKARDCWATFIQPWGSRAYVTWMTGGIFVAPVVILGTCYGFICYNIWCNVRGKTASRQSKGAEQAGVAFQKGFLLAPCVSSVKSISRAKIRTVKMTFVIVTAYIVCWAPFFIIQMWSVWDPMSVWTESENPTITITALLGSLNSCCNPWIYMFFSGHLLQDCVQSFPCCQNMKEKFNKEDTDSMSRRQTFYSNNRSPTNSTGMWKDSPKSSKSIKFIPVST
Active calls of the source: *; . = no result shown.

SMILES | zfTRPN1 agonist | TRPML3 ag | OXTR ag | CRFR2-BP ag | OXTR potentiator | V1R ag counter
CC(=O)Nc1ccc(Sc2ncccc2C(=O)Nc2ccc(F)cc2)cn1 | 45.7* | 35.1* | 79.1* | 156.1* | -13.7 | 70.4*
CCc1ccc(/C=C2/SC(N3CCOCC3)=NC2=O)cc1 | -1.2 | -0.1 | -2.7 | 1.0 | -14.6 | -1.9
CC(=O)N1CCc2ccc(S(=O)(=O)N3CCN(C)CC3)cc21 | 2.1 | 1.2 | 0.7 | 203.0* | -2.9 | -0.9
CCOc1ccc(-c2c(C(=O)N/N=C/c3ccc(OC)cc3)nnn2-c2nonc2N)cc1 | 0.6 | 0.9 | 37.2* | 1.2 | -3.5 | 27.0*
Cc1ccc(S(=O)(=O)Nc2ccccc2-c2ccccc2NS(=O)(=O)c2ccc(C)cc2)cc1 | 0.5 | -0.7 | 0.6 | -1.2 | -15.5 | 1.8
COc1cccc(CC2(CO)CCCN(Cc3cc4ccccc4[nH]3)C2)c1 (configuration not stated) | 7.0 | 3.1 | 5.3 | 120.0* | -9.4 | 3.2
O=C(CCOc1cccc(Br)c1)Nc1ccc(F)c(S(=O)(=O)N2CCOCC2)c1 | . | . | . | 1.2 | . | .
Cc1ccccc1C(=O)NNC(=S)Nc1cccc(C(F)(F)F)c1 | 1.4 | 1.1 | 3.8 | 12.9 | -9.3 | 2.6
COC(=O)C1(c2ccccc2)NC(c2cccs2)C2C(=O)N(c3ccccc3)C(=O)C21 (configuration not stated) | -1.7 | -0.1 | 23.2* | -1.2 | -19.4 | 20.9*
CC1=CC(=C(C#N)c2nc3ccccc3s2)C=C(C)N1CC1CCCO1 (configuration not stated) | -0.3 | 0.6 | 1.7 | 63.8* | -25.0 | 0.2
CCN(CC)c1ccc(/C=C2/C(=O)c3ccc(C(=O)O)cc3C2=O)cc1 | 34.5* | 19.1* | 135.4* | 215.4* | -12.3 | 70.2*
Cc1cc(=O)oc(C)c1C(=O)Nc1ccc2ncccc2c1 | 3.0 | 1.0 | 1.8 | 78.2* | -7.8 | 1.1
CC[C@@H](NCCCn1cnc2c(SC)ncnc21)c1ccccc1 | . | . | . | -1.1 | . | .
Cc1ccc(C(=O)NNC(=S)NC(=O)c2ccccc2)cc1 | . | . | 87.7* | 137.9* | -18.7 | 96.1*
C/C(=N\Nc1ncnc2sc(C)c(C)c12)c1ccccn1 | . | . | 123.7* | 64.0* | -15.1 | 134.2*
COc1ccc(C)cc1S(=O)(=O)NC1CC1 | . | . | 0.3 | 3.4 | -6.4 | 1.3
O=C(CN1C(=O)c2cccc([N+](=O)[O-])c2C1=O)N1CCc2ccccc2C1 | . | . | . | 2.1 | . | .
Cc1cccn2c(=O)c(/C=C3\SC(=S)NC3=O)c(NCCCN3CCOCC3)nc12 | 13.2 | 7.6 | 5.5 | 40.2 | -5.5 | 9.9
COc1ccc(NS(=O)(=O)c2cc([N+](=O)[O-])ccc2N/N=C\c2c(C)[nH]c3ccccc23)cc1 | 0.2 | 0.2 | 10.1 | 47.6 | -11.5 | 7.3
CCOc1cccc(C2C(C(=O)c3ccco3)=C(O)C(=O)N2c2nnc(C)s2)c1 (configuration not stated) | . | . | 1.1 | 20.4 | -7.4 | 2.5
Cc1ccc(C2c3c(C)nn(-c4ccc([N+](=O)[O-])cc4)c3N=C3C(=O)Nc4ccccc4N32)cc1 (configuration not stated) | 25.9* | 32.9* | -2.0 | . | -11.4 | 0.2
CCn1c(C)c(C(C)=O)c(N2CCN(c3ccccc3)CC2)nc1=S | -0.3 | 1.4 | 0.5 | 60.0* | -3.6 | 0.5
O=C(O)c1cccc(CN2C(=O)c3ccccc3C2=O)c1 | . | . | -0.1 | -0.4 | -13.0 | 0.4
N#Cc1ccccc1OCC(=O)NCC(c1ccc(F)cc1)N1CCOCC1 (configuration not stated) | . | . | -0.5 | -0.6 | -3.3 | 0.6
CCOC(=O)c1cc2c(c(CCO)n1)[C@@H](CCO)N(S(=O)(=O)C(C)(C)C)C2 | . | . | . | 3.5 | . | .
SMILES | zfTRPN1 agonist | TRPML3 ag | OXTR ag | CRFR2-BP ag | OXTR potentiator | V1R ag counter
Cc1ccc2c(c1)[nH]c1c(=O)n(Cc3ccco3)cnc12 | 6.0 | 1.8 | 7.8 | 83.5* | -7.1 | 7.9
COc1ccccc1OCCSc1nc2ccccc2n1CC(=O)O | . | . | . | -1.2 | . | .
O=[N+]([O-])c1ccc(O)c(/C=N\N=C2c3ccccc3-c3ccccc32)c1 | -0.2 | 1.2 | 9.8 | 83.8* | -16.5 | 6.1
Cc1ccc(NS(=O)(=O)c2ccc(C(=O)N3CC(C)CC(C)C3)cc2)cc1 (configuration not stated) | . | . | 69.4* | 117.2* | -22.1 | 42.9*
CCCCC1(C)OC(=O)C(=Cc2ccc(N(CC)CC)cc2)C(=O)O1 (configuration not stated) | -0.2 | 0.0 | 0.1 | 59.4* | -13.6 | 0.2
CC(C)Cc1ccc(C(C)C(=O)OCC(=O)c2c[nH]c3ccccc23)cc1 (configuration not stated) | 17.8 | 6.9 | 27.6* | 32.1 | -7.1 | 23.0*
CC(C)C[C@H]1CN=C(Nc2ccccc2)N1CCc1ccc(F)cc1 | . | . | 43.6* | 110.5* | -18.1 | 59.0*
CC(C)=CCC/C(C)=C/CNC(=O)C[C@H]1C[C@H](C(=O)N2CCCCC2)[C@@]2(CCc3ccccc3)c3[nH]c4cc(CCC(=O)N(C)C)ccc4c3CCN2C1=O | . | . | . | 0.4 | . | .
Nc1ccc(-c2cnc3ccccc3n2)cc1 | . | . | -1.7 | -1.3 | 0.8 | 0.1
CCCCCCn1c(=O)n2n(c1=O)C[C@]1(OC(=O)NCc3ccco3)CN(S(=O)(=O)c3ccc(C)cc3)C[C@]1(O)C2 | . | . | . | 6.4 | . | .
CN(Cc1ccccc1)C(=O)c1ccccc1N(C)S(=O)(=O)c1ccccc1 | . | . | . | -1.2 | . | .
CNC(=O)c1sc(N2N=C3/C(=C/c4ccccc4)CCCC3C2c2ccccc2)nc1C (configuration not stated) | 1.8 | 0.2 | 0.0 | 64.4* | -11.4 | 1.3
Cc1cc(C)c(OCC(=O)Nc2ccccc2N2CCOCC2)c(C)c1 | 24.0* | 15.2* | 14.1 | 53.2* | -12.0 | 18.3
Cc1ccc(C)c(N2CCN(C(=O)c3ccc(N4CCCC4=O)cc3)CC2)c1 | . | . | -1.6 | -3.0 | -8.1 | 1.2
CNC(=O)Nc1cccc(C(F)(F)F)c1 | 1.9 | -0.1 | 1.5 | -1.1 | 1.6 | 1.2
Cc1sc2ncnc(N/N=C/c3cccc(O)c3)c2c1C | -1.2 | 0.3 | 2.8 | 0.0 | -9.2 | 0.9
COC(=O)C1CCN(C(=O)COC(=O)CSc2ccc(C(N)=O)cc2[N+](=O)[O-])CC1 | . | . | -0.9 | -1.1 | -7.5 | 0.0
O=C(Nc1ccccc1)c1ccccc1NS(=O)(=O)c1ccc(Cl)s1 | 29.4* | 15.6* | 10.2 | 29.0 | -12.6 | 11.0
COc1ccc(NC(=O)CSc2ccc3c4c(cccc24)C(=O)c2ccccc2-3)cc1 | 4.6 | 4.1 | 8.0 | 103.9* | -16.4 | 9.0
O=[n+]1c2c(n([O-])c3cc(F)c(N4CCCC4)cc31)CCCC2 | 8.3 | 3.7 | 12.0 | 55.2* | -4.4 | 11.7
CCCOc1ccc(-c2c(C(=O)N/N=C/c3ccc(C)o3)nnn2-c2nonc2N)cc1 | . | . | -0.8 | -1.2 | -1.1 | 4.0
CC1(c2ccc(OC(F)F)cc2)NC(=O)N(CC(=O)Nc2ccccc2)C1=O (configuration not stated) | . | . | 46.5* | 76.1* | -16.3 | 32.2*
O=C(NC(=S)NNC(=O)c1ccccc1O)c1ccccc1 | . | . | 11.9 | 14.6 | -8.7 | 5.4
O=C(Nc1ccncc1)Nc1cccc(Cl)c1 | . | . | 8.9 | 3.0 | -7.4 | 10.7
